According to PubChem BioAssay AID871 (The Scripps Research Institute Molecular Screening Center, 2007):
Out of some 190,000 compounds screened, about 1,800 (0.95%) were called active.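 Rule for the calls: active = activation above the screen-wide mean of compound activation plus 3 SD (cut at about 130% in these data); inactive = the rest.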 The sample as a whole holds a higher share of actives than the screen did.

experiment: enhancers of STAT3 transcriptional signaling – U3A cells, luciferase, luminescence, MLSCN library, primary screen (AID 871); settings: IL-6 STAT3-luciferase reporter, at 5.6 µM, active compounds read high, 100% = signal with IL-6 EC80 alone;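 note: 0% = background luminescence of wells with medium and substrate only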
In short: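 Material: STAT1-lacking human U3A cells, STAT3 luciferase reporter | Benchmarks: IL-6-only wells as 100% reference | Probe or stimulus: IL-6 (33 ng/mL) | Timing: Compound 1 h, then IL-6 6 h at 37 °C | Detection: Luminescence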

Activation (% of control), active:
O=C1CCCN1CCCNc1ncnc2c1[nH]c1ccccc12 151%
COc1ccc(C)cc1NC(=O)c1[nH]c(C)c(C(C)=O)c1C 147%
Cn1cccc1C(=O)Nc1nccs1 140%
O=C(C1=C(O)C(=O)N(c2ncccn2)C1c1cccs1)c1ccco1 (configuration not stated) 134%
CCCS(=O)(=O)Nc1c(C(=O)O)[nH]c2ccccc12 184%
CCOc1ccc(C2c3[nH]c4ccccc4c3CCN2Cc2cn(CC)nc2C)cc1 (configuration not stated) 140%
Cn1c(=NC(=O)C2CC2)sc2cc(F)cc(F)c21 135%
CSc1nc(N(C)NC(=O)c2cccc(C)c2)c2ccccc2n1 139%
COC(=O)c1[nH]c2ccccc2c1NS(=O)(=O)c1ccc(OC)cc1OC 149%
COc1ccccc1N1CCN(C(=O)c2cc3c(-c4ccc(Cl)cc4)nn(C)c3s2)CC1 146%
O=C(Nc1ccc2cn[nH]c2c1)c1ccc(S(=O)(=O)N2CCOCC2)cc1 135%
Oc1cccc2ccc(/C=C/c3ccc(Br)s3)nc12 146%
Cc1cccc(C(=O)N2CCc3c([nH]c4ccccc34)C2CC(C)C)n1 (configuration not stated) 145%
COc1ccc(Cl)cc1NC(=O)c1oc(C)nc1C 162%
CCOC(=O)CN(C)Cc1c[nH]c2ccccc12 137%
Cc1sc2ncnc(Sc3nc4ccccc4s3)c2c1C 135%
Cc1ccc(S(=O)(=O)Nc2nc3ccccc3nc2N2CCc3ccccc3C2)cc1 147%
COC(=O)c1[nH]c2cccc(C)c2c1NC(=O)CN1CCCc2ccccc21 140%
NNc1nc2c(Cl)cccc2s1 134%
Cc1nc(N=C(N)N)nc2c(C)cccc12 168%

Activation (% of control), inactive:
CCN(Cc1cc2cc(C)ccc2[nH]c1=O)S(=O)(=O)c1ccccc1 91.2%
O=C(CNCc1ccco1)Nc1cc(S(=O)(=O)N2CCOCC2)ccc1N1CCCC1 114%
Cc1ccc(C(=O)N/C(=C\c2ccco2)C(=O)N2CCSCC2)cc1C 109%
COc1ccc2c(c1)CCc1cn3ncc(C#N)c3nc1-2 100%
O=C(CSc1nc2ccccc2[nH]1)N/N=C/C=C\c1ccccc1[N+](=O)[O-] 96.6%
COc1cccc(NC(=O)C(C)Oc2ccccc2)c1 (configuration not stated) 97.5%
Nc1ccc(S(=O)(=O)Nc2nccc(/C=C/c3ccc(Br)s3)n2)cc1 92.4%
O=C(Nc1ccccc1)Nc1nc2ccccc2s1 100%
Cc1ccc(Cn2c(C)nc3c(c2=O)c2nc4ccccc4nc2n3Cc2ccco2)cc1 107%
Cc1cccc(CSc2nc3c(c(=O)n2C)SCC3)c1 78.4%
Cc1nc2scc(-c3cccs3)c2c(=O)n1N 97.7%
Clc1ccc(-c2nc3ccccn3c2CN2CCSCC2)cc1 99.3%
O=C(N/N=C1\CCSC1)c1cc(Cl)ccc1O 100%
CC(=O)Nc1cccc(NC(=O)c2c(-c3ccccc3)noc2C)c1 88.8%
O=C(Nc1nnc(SCc2ccccc2Cl)s1)c1cccc([N+](=O)[O-])c1 109%
O=[N+]([O-])c1ccccc1Nc1ccc(O)cc1 104%
COc1cccc(NC(=S)NCc2ccccn2)c1 106%
CCOP(=O)(OCC)C(Nc1cccc(C)c1)c1ccc(F)cc1 (configuration not stated) 95.7%
c1ccc(C2c3[nH]c4ccccc4c3CCN2Cc2cccn2-c2cccnc2)nc1 (configuration not stated) 94%
COc1ccc(OC(C)C(=O)NCCc2nc3ccccc3[nH]2)cc1 (configuration not stated) 98.1%
Cc1ccc(C(=O)N2CCCC(c3ccccc3)=N2)cc1 92.1%
O=C(CC1NCCc2ccccc21)Nc1cccc(Cl)c1 (configuration not stated) 100%
O=C(C1=C(O)C(=O)N(Cc2ccccc2)C1c1cccnc1)c1ccco1 (configuration not stated) 100%
COc1ccccc1CCNC(=O)CSc1nnc2ccc(-c3cccnc3)nn12 101%
CN(C)/C(=N\OC(=O)c1ccccc1)c1nonc1N 97.7%
Cc1ccnc(NS(=O)(=O)c2ccc(NC(=O)c3ccc(S(=O)(=O)N4CCOCC4)cc3)cc2)n1 100%
Cc1cc(O)cc(O)c1C(=O)Cc1cnn(-c2ccccc2)c1 92.8%
CCOc1ccc(-n2c(SCC(=O)NC3CCS(=O)(=O)C3)nnc2-c2cccnc2)cc1 (configuration not stated) 99.7%
O=C(c1cn2ccccc2n1)N1CCc2c([nH]c3ccccc23)C1c1ccccn1 (configuration not stated) 105%
COc1ccc(Cc2nnc(NC(=O)c3cc(OC)c(OC)c(OC)c3)s2)cc1OC 91.5%
CC(C)(C)c1ccc(NC(=O)COC(=O)CCc2nc3ccccc3c(=O)[nH]2)cc1 95.4%
S=C(NCCc1ccccc1)N1CCn2cccc2C1c1ccncc1 (configuration not stated) 103%
Cc1ccnc(NC(=O)Cn2ccc([N+](=O)[O-])n2)c1 96.1%
CCCC(C)C(=O)OCC(=O)Nc1c(Br)cc(C)cc1Br (configuration not stated) 102%
CCOC(=O)C1C(c2ccc(Cl)cc2)NC(=S)NC1(O)C(F)(F)F (configuration not stated) 98.2%
COc1ccc(C(=O)NC(Cc2ccc(OC(=O)c3ccc(OC)cc3)cc2)C(=O)O)cc1 (configuration not stated) 100%
Cc1cc(O)ccc1-c1cnc2ccccc2n1 102%
Cc1csc(CN(C)C(=O)CC2C(=O)NCCN2CC(C)(C)C)n1 (configuration not stated) 96.6%
COc1cccc(-c2nn(C)c3sc(C(=O)N4CCN(c5ccccc5)CC4)cc23)c1 103%
CSCCC(Nc1nc2ccccc2s1)C(=O)O (configuration not stated) 99.7%
O=C(c1ccc(-c2ccccc2)cc1)C1CCCN(C(=O)c2cncs2)C1 (configuration not stated) 98.2%
CCC(C(=O)Nc1ccc2c(c1)OCCO2)c1ccccc1 (configuration not stated) 93.2%
COc1ccc(-c2cc(C(=O)NCc3ccco3)no2)cc1OC 101%
CCOP(=O)(OCC)C(Nc1ccc([N+](=O)[O-])cc1)c1ccc(Cl)cc1 (configuration not stated) 109%
O=C(CCNC(=O)c1ccc([N+](=O)[O-])cc1)Nc1ccccc1N1CCOCC1 104%
CCOC(=O)N1CCN(Cc2nc3ccc([N+](=O)[O-])cc3c(=O)n2-c2cccc(OC)c2)CC1 83.3%
C=Cn1c(C(=O)O)ccc1-c1ccc(OC)cc1 103%
Cc1c(Cl)cnc(NC(=O)COC(=O)c2ccc(S(=O)(=O)NCc3ccco3)cc2)c1Cl 103%
C[n+]1ccc(/C=C/c2c[nH]c3ccccc23)cc1 115%
Cc1ccc(NC(=O)c2cc(-c3ccc(C)o3)nc3ccccc23)nc1 104%
Cc1ccc(-n2c(SCC(=O)N/N=C/C=C/c3ccccc3[N+](=O)[O-])nc3ccccc3c2=O)cc1 97.7%
COc1ccc(-n2c(=S)[nH]c3sc4c(c3c2=O)CCc2ccccc2-4)cc1 112%
COC(=O)/C(C#N)=C/c1occc1C 94.2%
CN(C)S(=O)(=O)c1cccc(NC(=S)NCc2ccc3c(c2)OCO3)c1 95.2%
Cc1cc(C)c(C#N)c(SCC(=O)Nc2ccccc2)n1 85.2%
CC(C)CCN1C(=O)c2ccc(C(=O)Nc3cccc(S(N)(=O)=O)c3)cc2C1=O 93.1%
CCOc1ccc(-n2c(O)c(/C=N/c3ccnn3Cc3ccncc3)c3ccccc3c2=O)cc1 105%
COc1cc(/C=C/C(=O)OCC(=O)NC(=O)NCc2ccccc2)ccc1OCC#N 95.5%
C#CCSc1nnc(-c2sc3ccccc3c2Cl)o1 125%
CN(C)C(=O)c1ccc2c(c1)C1C3CCC(C3)C1C(c1ccccc1)N2 (configuration not stated) 91.5%
COc1ccc(Cl)cc1N(CC(=O)N1CCCCC1)S(C)(=O)=O 99%
C/C(=C\c1ccco1)CN1CCC(N2CCC(C(=O)N3CCOCC3)CC2)CC1 110%
COc1cccc2sc(Nc3nc(C)c(C(C)=O)s3)nc12 108%
O=C(CN1CCc2ccccc21)NC(c1ccccc1)c1ccccc1 103%
O=C(Cc1ccccc1Cl)N1CCN(c2ccccn2)CC1 100%
O=C(O)c1ccc(/C=N/NC(=S)NCc2ccccc2)cc1 96.6%
CCCc1nnc(SCC(=O)N2C(C)CCCC2C)n1CC (configuration not stated) 105%
COc1ccc(-c2csc(NC(=O)COC(=O)Cc3ccc(Cl)cc3Cl)n2)cc1 100%
COCC(=O)Nc1cc(C(=O)OC)cc(C(=O)OC)c1 97.7%
O=C(O/N=C(/c1ccccc1)c1ccncc1)c1ccccc1[N+](=O)[O-] 113%
COc1ccc(OC)c(S(=O)(=O)Nc2ccccc2F)c1 96.8%
COc1ccc(C=Nc2cccc3ncccc23)cc1 109%
CN1C(=O)/C(=N/OC(=O)c2ccccc2Br)c2ccccc21 100%
COCc1ccc(C(=O)N2CCc3c([nH]c4ccccc34)C2c2ccccn2)s1 (configuration not stated) 96.9%
CC(=O)Nc1ccc(NC(=O)COc2ncnc3ccccc23)cc1 95.9%
Oc1ccc(Br)cc1C=Nc1ccc2[nH]ncc2c1 102%
NC(=O)CC[C@@H]1NC(=O)[C@H](CO)NC(=O)c2cc([N+](=O)[O-])cc(I)c2NCC[C@@H](C(N)=O)NC1=O 95.5%
